Published values of several laboratories.
Target: Aurora kinase A (AURKA, Homo sapiens, UniProt O14965)
One construct used (O14965 1-403): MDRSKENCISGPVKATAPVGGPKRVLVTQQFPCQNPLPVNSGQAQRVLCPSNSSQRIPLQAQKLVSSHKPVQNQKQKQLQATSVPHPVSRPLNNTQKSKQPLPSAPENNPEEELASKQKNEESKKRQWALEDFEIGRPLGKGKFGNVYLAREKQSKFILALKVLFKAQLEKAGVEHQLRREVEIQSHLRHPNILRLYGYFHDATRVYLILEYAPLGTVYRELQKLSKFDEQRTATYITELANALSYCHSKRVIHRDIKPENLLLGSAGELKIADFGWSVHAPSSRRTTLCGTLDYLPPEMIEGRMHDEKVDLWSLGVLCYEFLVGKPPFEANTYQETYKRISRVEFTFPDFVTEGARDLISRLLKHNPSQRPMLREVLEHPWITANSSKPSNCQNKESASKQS

| Compound | assay | conditions | remaining binding |
| --- | --- | --- | --- |
| CCC(=O)N[C@H]1CC[C@@H](C(=O)N(C)c2ccc(-c3nc4ccccc4o3)cc2)C1 | cell-free assay, competition with immobilised ligand | 1 µM | 43% |
| c1cnn2ncc(-c3ccnc(N4CCC45COC5)n3)c2c1 | binding | 1 µM | 90% |
| O=C(NS(=O)(=O)c1ccc(NCC2CCOCC2)c([N+](=O)[O-])c1)c1ccc(N2CCN(Cc3ccc(C(F)(F)F)cc3-c3ccc(Cl)cc3)CC2)cc1Oc1cnc2[nH]ccc2c1 | cell-free assay, competition with immobilised ligand | 1 µM | 96% |
| COc1cnc(Nc2cccc(S(N)(=O)=O)c2)nc1N1CCN(c2ccccc2)CC1 | binding, competition with immobilised ligand | 1 µM | 85% |
| O=C(c1ccc(Nc2ncc(Cl)c(-c3ccc(Cl)s3)n2)cc1)N1CCC(N2CCCC2)CC1 | binding, competition with immobilised ligand | 1 µM | 1.9% |
| F[C@@H]1CCN(c2nccc(-c3cnn4ncccc34)n2)C1 | binding | 1 µM | 91% |
| O=C(NCCCN1CCOCC1)c1ccc(Nc2nccc(-c3cc4ccccc4s3)n2)cc1 | binding, competition with immobilised ligand | 1 µM | 55% |
| O=C(NCC1CCOCC1)c1n[nH]cc1NC(=O)c1c(F)cccc1F | binding, competition with immobilised ligand | 1 µM | 87% |
| C[C@@H]1CN(c2ccc3ncc(-c4ccc5[nH]nc(C6CC6)c5c4)n3n2)C[C@H](C)O1 | binding, competition with immobilised ligand | 0.5 µM | 85% |
| CC(C)(C)c1ccc(-c2nc(CBr)nn2-c2cccc(O)c2)cc1 | cell-free assay, competition with immobilised ligand | 10 µM | 91% |
| COc1ccnn2ncc(-c3ccnc(N(C)C)n3)c12 | binding | 1 µM | 93% |
| COc1ccc2cc(OCC3(C(=O)O)CN(C(=O)c4ccc(F)cc4)C3)ccc2c1 | cell-free assay, competition with immobilised ligand | 1 µM | 100% |
| c1cncc(-c2cccc(Nc3nccc(NC4CCCCC4)n3)c2)c1 | binding, competition with immobilised ligand | 10 µM | 5.9% |
| Cc1c(NC(=O)c2cc(C(N)=O)nc3cc(F)ccc23)c(C(F)(F)F)nn1Cc1ccc(C(C)(C)C)cc1 | cell-free assay, competition with immobilised ligand | 1 µM | 100% |
| CCN1CCN(Cc2ccc(C(=O)Nc3ccc(C)c(Oc4ccc5c(c4)CC(=O)N5)c3)cc2C(F)(F)F)CC1 | binding, competition with immobilised ligand | 1 µM | 100% |
| N[C@H]1CCN(c2nccc(-c3cnn4ncccc34)n2)C1 | binding | 1 µM | 97% |
| O=C(Nc1cccnn1)N1CC(C/C=C/c2cncc(Oc3ccc(C(F)(F)F)cn3)n2)C1 | cell-free assay, competition with immobilised ligand | 1 µM | 100% |
